Test results: ChEMBL document CHEMBL3352487, “Synthesis, antibacterial activity, and biological evaluation of formyl hydroxyamino derivatives as novel potent peptide deformylase inhibitors against drug-resistant bacteria” (Eur J Med Chem, 2014)
Converted amounts (≈) assume the structure as drawn.

Assays:
Escherichia coli [1] = assay: Antimicrobial activity against Escherichia coli isolate 2 after 24 hrs by broth microdilution method; assay type: functional; details: isolate 2, 24 h
Method in brief: (§1)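 Broth microdilution following NCCLS M7-A4; ATCC strains and clinical isolates from a provincial hospital.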

[2] = Stability of the compound in artificial intestinal juice measured every 2 hrs for 12 hrs by HPLC analysis; assay type: physicochemical; details: simulated gi fluid
Staphylococcus aureus [3] = assay: Antimicrobial activity against methicillin-resistant Staphylococcus aureus after 24 hrs by broth microdilution method; assay type: functional
Method in brief: (§2)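 Broth microdilution following NCCLS M7-A4, using ATCC strains and clinical isolates from a provincial hospital.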

Escherichia coli [4] = assay: Antimicrobial activity against Escherichia coli isolate 1 after 24 hrs by broth microdilution method; assay type: functional; details: isolate 1, 24 h; method in brief: as §1
[5] = system: Staphylococcus epidermidis; assay: Antimicrobial activity against Staphylococcus epidermidis after 24 hrs by broth microdilution method; assay type: functional; method in brief: as §1
Staphylococcus aureus [6] = assay: Antimicrobial activity against Staphylococcus aureus after 24 hrs by broth microdilution method; assay type: functional; method in brief: as §1
[7] = Solubility of the compound in artificial intestinal juice measured every 2 hrs for 12 hrs by HPLC analysis; assay type: physicochemical; details: simulated gi fluid
[8] = Stability of the compound in artificial gastric juice measured every 2 hrs for 12 hrs by HPLC analysis; assay type: ADME; details: simulated gi fluid
Staphylococcus aureus [9] = assay: Antimicrobial activity against methicillin-susceptible Staphylococcus aureus after 24 hrs by broth microdilution method; assay type: functional; method in brief: as §1
[10] = Solubility of the compound in artificial gastric juice measured every 2 hrs for 12 hrs by HPLC analysis; assay type: ADME; details: simulated gi fluid
Staphylococcus aureus [11] = assay: Antimicrobial activity against Staphylococcus aureus isolate 934324 after 24 hrs by broth microdilution method; assay type: functional; details: isolate 934324, 24 h; method in brief: as §1
Staphylococcus aureus [12] = assay: Antimicrobial activity against Staphylococcus aureus isolate RN1030 after 24 hrs by broth microdilution method; assay type: functional; details: isolate RN1030, 24 h; method in brief: as §2
Staphylococcus aureus [13] = assay: Antimicrobial activity against Staphylococcus aureus isolate RN1024 after 24 hrs by broth microdilution method; assay type: functional; details: isolate RN1024, 24 h; method in brief: as §2
Staphylococcus aureus [14] = assay: Antimicrobial activity against Staphylococcus aureus isolate 934387 after 24 hrs by broth microdilution method; assay type: functional; details: isolate 934387, 24 h; method in brief: as §2
Staphylococcus aureus [15] = assay: Antimicrobial activity against Staphylococcus aureus isolate CARTER 37 after 24 hrs by broth microdilution method; assay type: functional; details: isolate CARTER 37, 24 h; method in brief: as §2
Staphylococcus aureus [16] = assay: Antimicrobial activity against Staphylococcus aureus isolate 306 after 24 hrs by broth microdilution method; assay type: functional; details: isolate 306, 24 h; method in brief: as §1
Staphylococcus aureus [17] = assay: Antimicrobial activity against Staphylococcus aureus isolate Ealing 32 after 24 hrs by broth microdilution method; assay type: functional; details: isolate Ealing 32, 24 h; method in brief: as §1
Staphylococcus aureus [18] = assay: Antimicrobial activity against Staphylococcus aureus isolate MN 1255 after 24 hrs by broth microdilution method; assay type: functional; details: isolate MN 1255, 24 h; method in brief: as §1
Staphylococcus aureus [19] = assay: Antimicrobial activity against Staphylococcus aureus isolate 929003 after 24 hrs by broth microdilution method; assay type: functional; details: isolate 929003, 24 h; method in brief: as §1
Staphylococcus aureus [20] = assay: Antimicrobial activity against Staphylococcus aureus isolate CL 938 after 24 hrs by broth microdilution method; assay type: functional; details: isolate CL 938, 24 h; method in brief: as §1
Staphylococcus aureus [21] = assay: Antimicrobial activity against Staphylococcus aureus isolate MILES HALL after 24 hrs by broth microdilution method; assay type: functional; method in brief: as §2
Staphylococcus aureus [22] = assay: Antimicrobial activity against Staphylococcus aureus isolate CL 939 after 24 hrs by broth microdilution method; assay type: functional; details: isolate CL 939, 24 h; method in brief: as §2
Staphylococcus aureus [23] = assay: Antimicrobial activity against Staphylococcus aureus isolate 929035 after 24 hrs by broth microdilution method; assay type: functional; details: isolate 929035, 24 h; method in brief: as §1
Staphylococcus aureus [24] = assay: Antimicrobial activity against Staphylococcus aureus isolate Ealing 23 after 24 hrs by broth microdilution method; assay type: functional; details: isolate Ealing 23, 24 h; method in brief: as §2
Staphylococcus aureus [25] = assay: Antimicrobial activity against Staphylococcus aureus isolate RUSSELL after 24 hrs by broth microdilution method; assay type: functional; method in brief: as §2
Staphylococcus aureus [26] = assay: Antimicrobial activity against Staphylococcus aureus isolate RN4220 pmz1 after 24 hrs by broth microdilution method; assay type: functional; details: isolate RN4220 pmz1, 24 h; method in brief: as §2
Staphylococcus aureus [27] = assay: Antimicrobial activity against Staphylococcus aureus isolate 934335 after 24 hrs by broth microdilution method; assay type: functional; details: isolate 934335, 24 h; method in brief: as §1
Staphylococcus aureus [28] = assay: Antimicrobial activity against Staphylococcus aureus isolate Smith ATCC 13709 after 24 hrs by broth microdilution method; assay type: functional; details: isolate Smith ATCC 13709, 24 h; method in brief: as §2
Staphylococcus aureus [29] = assay: Antimicrobial activity against Staphylococcus aureus isolate NEQAS 4026 after 24 hrs by broth microdilution method; assay type: functional; details: isolate NEQAS 4026, 24 h; method in brief: as §1
Staphylococcus aureus [30] = assay: Antimicrobial activity against Staphylococcus aureus isolate NEQAS 4158 after 24 hrs by broth microdilution method; assay type: functional; details: isolate NEQAS 4158, 24 h; method in brief: as §1
Staphylococcus aureus [31] = assay: Antimicrobial activity against Staphylococcus aureus isolate F89 after 24 hrs by broth microdilution method; assay type: functional; details: isolate F89, 24 h; method in brief: as §1
Staphylococcus aureus [32] = assay: Antimicrobial activity against Staphylococcus aureus isolate 934334 after 24 hrs by broth microdilution method; assay type: functional; details: isolate 934334, 24 h; method in brief: as §1
Staphylococcus aureus [33] = assay: Antimicrobial activity against Staphylococcus aureus isolate OGA833 after 24 hrs by broth microdilution method; assay type: functional; details: isolate OGA833, 24 h; method in brief: as §1
Staphylococcus aureus [34] = assay: Antimicrobial activity against Staphylococcus aureus isolate CL 1033 after 24 hrs by broth microdilution method; assay type: functional; details: isolate CL 1033, 24 h; method in brief: as §1
Staphylococcus aureus [35] = assay: Antimicrobial activity against Staphylococcus aureus ATCC 29213 after 24 hrs by broth microdilution method; assay type: functional; details: ATCC 29213, 24 h; method in brief: as §1
[36] = Mean residence time (0 to t) in Sprague-Dawley rat at 25 mg/kg, po; assay type: ADME, organism-based; set-up: dose 25 mg/kg, route oral; details: in vivo
[37] = Oral bioavailability in Sprague-Dawley rat at 25 mg/kg; assay type: ADME, organism-based; details: in vivo
[38] = AUC (0 to infinity) in Sprague-Dawley rat at 25 mg/kg, po; assay type: ADME, organism-based; set-up: dose 25 mg/kg, route oral, time infinity; details: plasma
[39] = AUC (0 to t) in Sprague-Dawley rat at 5 mg/kg, iv; assay type: ADME, organism-based; set-up: dose 5 mg/kg, route intravenous; details: plasma
hERG (KCNH2) [40] = target: T1, hERG (KCNH2) (Homo sapiens, UniProt Q12809); assay: Inhibition of human ERG at 10 uM
[41] = Half life in Sprague-Dawley rat at 5 mg/kg, iv; assay type: ADME, organism-based; set-up: dose 5 mg/kg, route intravenous; details: in vivo
[42] = Cmax in Sprague-Dawley rat at 25 mg/kg, po; assay type: ADME, organism-based; set-up: dose 25 mg/kg, route oral; details: in vivo
[43] = AUC (0 to t) in Sprague-Dawley rat at 25 mg/kg, po; assay type: ADME, organism-based; set-up: dose 25 mg/kg, route oral; details: plasma
[44] = AUC (0 to infinity) in Sprague-Dawley rat at 5 mg/kg, iv; assay type: ADME, organism-based; set-up: time infinity, dose 5 mg/kg, route intravenous; details: plasma
[45] = Tmax in Sprague-Dawley rat at 25 mg/kg, po; assay type: ADME, organism-based; set-up: dose 25 mg/kg, route oral; details: in vivo
hERG (KCNH2) [46] = target: T1, hERG (KCNH2); assay: Inhibition of human ERG at 1 uM
[47] = Volume of distribution at steady state in Sprague-Dawley rat at 5 mg/kg, iv; assay type: ADME, organism-based; set-up: dose 5 mg/kg, route intravenous; details: in vivo, read-out: Vdss
[48] = Mean residence time (0 to t) in Sprague-Dawley rat at 5 mg/kg, iv; assay type: ADME, organism-based; set-up: dose 5 mg/kg, route intravenous; details: in vivo
[49] = Half life in Sprague-Dawley rat at 25 mg/kg, po; assay type: ADME, organism-based; set-up: dose 25 mg/kg, route oral; details: in vivo
[50] = Clearance in Sprague-Dawley rat at 5 mg/kg, iv; assay type: ADME, organism-based; set-up: dose 5 mg/kg, route intravenous; details: in vivo

T1 sequence (Q12809 whole entry): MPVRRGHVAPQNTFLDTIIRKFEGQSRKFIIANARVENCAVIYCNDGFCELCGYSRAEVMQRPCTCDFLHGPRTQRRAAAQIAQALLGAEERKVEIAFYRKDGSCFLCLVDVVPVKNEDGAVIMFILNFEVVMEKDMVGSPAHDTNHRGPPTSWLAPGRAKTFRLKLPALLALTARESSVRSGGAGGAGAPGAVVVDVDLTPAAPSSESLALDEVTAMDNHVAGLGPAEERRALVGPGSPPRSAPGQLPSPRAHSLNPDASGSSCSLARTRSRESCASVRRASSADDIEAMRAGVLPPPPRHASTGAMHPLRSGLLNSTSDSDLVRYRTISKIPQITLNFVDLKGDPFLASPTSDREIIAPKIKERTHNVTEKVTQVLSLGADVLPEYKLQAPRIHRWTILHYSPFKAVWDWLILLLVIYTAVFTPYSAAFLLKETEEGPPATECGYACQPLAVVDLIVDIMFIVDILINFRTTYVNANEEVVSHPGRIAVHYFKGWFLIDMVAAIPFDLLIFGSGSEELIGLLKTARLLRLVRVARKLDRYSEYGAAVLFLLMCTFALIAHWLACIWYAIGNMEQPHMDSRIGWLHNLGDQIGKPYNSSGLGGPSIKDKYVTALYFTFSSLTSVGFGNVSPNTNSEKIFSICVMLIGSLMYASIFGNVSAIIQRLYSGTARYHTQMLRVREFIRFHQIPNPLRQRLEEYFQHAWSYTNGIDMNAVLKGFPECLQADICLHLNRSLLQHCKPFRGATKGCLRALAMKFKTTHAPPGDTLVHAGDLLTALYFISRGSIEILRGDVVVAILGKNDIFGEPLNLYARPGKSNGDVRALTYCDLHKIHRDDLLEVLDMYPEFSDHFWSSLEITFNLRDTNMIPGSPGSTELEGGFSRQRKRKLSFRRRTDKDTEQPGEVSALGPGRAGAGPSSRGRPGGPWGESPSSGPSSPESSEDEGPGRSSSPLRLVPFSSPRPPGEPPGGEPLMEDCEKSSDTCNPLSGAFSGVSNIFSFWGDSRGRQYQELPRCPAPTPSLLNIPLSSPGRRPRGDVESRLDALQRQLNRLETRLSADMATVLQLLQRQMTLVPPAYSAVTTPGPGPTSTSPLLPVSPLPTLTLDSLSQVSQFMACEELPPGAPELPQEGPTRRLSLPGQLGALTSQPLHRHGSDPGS

With `CCCC[C@H](CN(O)C=O)C(=O)N1CC=C[C@H]1C(=O)Nc1ccc(F)cn1` the MIC (Escherichia coli [1]) was 64 µg/mL (≈ 169 µM), the Stability [2] was “Stable” and the MIC (Staphylococcus aureus [3]) was 0.25 µg/mL (≈ 0.661 µM). For the same molecule, the MIC (Escherichia coli [4]) was greater than 64 µg/mL, the MIC [5] was 0.5 µg/mL (≈ 1.32 µM) and the MIC (Staphylococcus aureus [6]) was 0.5 µg/mL (≈ 1.32 µM). The solubility [7] was “soluble”, the Stability [8] was “Stable” and the MIC (Staphylococcus aureus [9]) was 1 µg/mL (≈ 2.64 µM). For the same molecule, the solubility [10] was “soluble”.

In the case of `C/C(=C\C(=O)OCCCCCCCCC(=O)O)C[C@@H]1OC[C@H](C[C@@H]2O[C@H]2[C@@H](C)[C@H](C)O)[C@@H](O)[C@H]1O` [MUPIROCIN], the MIC (Staphylococcus aureus [11]) is reported as 0.25 µg/mL (≈ 0.499 µM), the MIC (Staphylococcus aureus [12]) is reported as 0.25 µg/mL (≈ 0.499 µM) and the MIC (Staphylococcus aureus [13]) is reported as 0.25 µg/mL (≈ 0.499 µM). The MIC (Staphylococcus aureus [14]) was 0.25 µg/mL (≈ 0.499 µM), the MIC (Staphylococcus aureus [15]) was greater than 16 µg/mL and the MIC (Staphylococcus aureus [16]) was greater than 16 µg/mL. For the same molecule, the MIC (Staphylococcus aureus [17]) was greater than 16 µg/mL, the MIC (Staphylococcus aureus [18]) was 0.25 µg/mL (≈ 0.499 µM) and the MIC (Staphylococcus aureus [19]) was 0.25 µg/mL (≈ 0.499 µM). For the same molecule, the MIC (Staphylococcus aureus [20]) was 0.25 µg/mL (≈ 0.499 µM), the MIC (Staphylococcus aureus [21]) was greater than 16 µg/mL and the MIC (Staphylococcus aureus [22]) was 0.25 µg/mL (≈ 0.499 µM). It also gave an MIC (Staphylococcus aureus [23]) of 0.25 µg/mL (≈ 0.499 µM), an MIC (Staphylococcus aureus [24]) greater than 16 µg/mL and an MIC (Staphylococcus aureus [25]) of 0.25 µg/mL (≈ 0.499 µM). It also gave an MIC (Staphylococcus aureus [26]) greater than 16 µg/mL, an MIC (Staphylococcus aureus [27]) of 0.25 µg/mL (≈ 0.499 µM) and an MIC (Staphylococcus aureus [28]) of 0.06 µg/mL (≈ 0.12 µM). For the same molecule, the MIC (Staphylococcus aureus [29]) was greater than 16 µg/mL, the MIC (Staphylococcus aureus [30]) was 0.25 µg/mL (≈ 0.499 µM) and the MIC (Staphylococcus aureus [31]) was greater than 16 µg/mL. The MIC (Staphylococcus aureus [32]) was 0.25 µg/mL (≈ 0.499 µM), the MIC (Staphylococcus aureus [33]) was greater than 16 µg/mL and the MIC (Staphylococcus aureus [34]) was 0.25 µg/mL (≈ 0.499 µM). The MIC (Staphylococcus aureus [35]) was 0.25 µg/mL (≈ 0.499 µM).

With `CCCC[C@H](CN(O)C=O)C(=O)N1CC=C[C@H]1C(=O)Nc1ncc(C)s1` the MRT last [36] was 2.45 h, the MIC (Escherichia coli [1]) was 16 µg/mL (≈ 42.1 µM) and the bioavailability [37] was 88.7%. For the same molecule, the Stability [2] was “Stable”, the AUC(0-inf) [38] was 21900 ng·h/mL and the AUC(0-t) [39] was 4920 ng·h/mL. It also gave an MIC (Staphylococcus aureus [3]) of 0.125 µg/mL (≈ 0.329 µM), an MIC (Escherichia coli [4]) of 32 µg/mL (≈ 84.1 µM) and an inhibition at 10 µM (hERG (KCNH2) [40]) of 5.5%. It also gave a half-life [41] of 4.08 h, a Cmax [42] of 12400 ng/mL and an MIC [5] of 0.25 µg/mL (≈ 0.657 µM). The MIC (Staphylococcus aureus [6]) was 0.0625 µg/mL (≈ 0.164 µM), the AUC(0-t) [43] was 21800 ng·h/mL and the AUC(0-inf) [44] was 4930 ng·h/mL. The Tmax [45] was 0.625 h, the inhibition at 1 µM (hERG (KCNH2) [46]) was 5.7% and the Vd [47] was 1.01 L/kg. The solubility [7] was “soluble”, the Stability [8] was “Stable” and the MRT last [48] was 0.952 h. For the same molecule, the half-life [49] was 2.56 h, the clearance [50] was 17 mL/min/kg and the MIC (Staphylococcus aureus [9]) was 0.25 µg/mL (≈ 0.657 µM). The solubility [10] was “soluble”.
